Here are results for one compound from ChEMBL document CHEMBL1153905, “Functionalized 3-benzylidene-indolin-2-ones: inducers of NAD(P)H-quinone oxidoreductase 1 (NQO1) with antiproliferative activity” (Bioorg Med Chem, 2009).

A short description of series [1]: Cytotoxicity against mouse Hepa-1c1c7 cells after 48 hrs by MTT assay. Particulars: hepa-1c1c7, 48 h. The class given is cell-based. In short, it runs like this:
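Murine hepatoma cells in α-MEM with 10% heat- and charcoal-treated fetal calf serum, passages 6–17; MTT read-out as for the cancer lines but with 48 h compound exposure. Highest concentration tested 25 µM. IC50 from survival-versus-concentration curve; mean and SD, n = 3.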
(Tetrazolium dyes change colour on reduction, which living cells bring about.)

In the next series the target is T1, CYP1A1 (Mus musculus, UniProt P00184).
T1 sequence (P00184 whole entry): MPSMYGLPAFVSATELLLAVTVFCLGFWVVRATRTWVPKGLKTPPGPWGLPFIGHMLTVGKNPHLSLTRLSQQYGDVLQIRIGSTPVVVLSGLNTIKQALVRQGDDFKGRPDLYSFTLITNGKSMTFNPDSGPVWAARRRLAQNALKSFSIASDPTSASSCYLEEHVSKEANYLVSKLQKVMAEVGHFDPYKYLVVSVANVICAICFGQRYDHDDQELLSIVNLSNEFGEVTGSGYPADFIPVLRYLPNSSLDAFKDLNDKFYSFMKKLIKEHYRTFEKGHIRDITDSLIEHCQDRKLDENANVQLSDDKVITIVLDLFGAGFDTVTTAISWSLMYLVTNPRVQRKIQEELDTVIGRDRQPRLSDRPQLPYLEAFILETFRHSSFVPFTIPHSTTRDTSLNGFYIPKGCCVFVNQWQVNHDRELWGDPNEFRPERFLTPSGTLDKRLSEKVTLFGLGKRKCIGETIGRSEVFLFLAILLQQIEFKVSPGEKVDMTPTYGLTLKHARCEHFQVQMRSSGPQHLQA
The experiment in a line: Induction of CYP1A1 activity in mouse Hepa-1c1c7 cells assessed as induction ratio at 50 nM after 48 hrs by EROD assay relative to control. The class given is ADME, cell-based. An outline of the steps: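 Hepa1c1c7 cells were seeded at 10,000 per well and grown 24 h. They were then exposed 48 h to compound (final DMSO 0.5% v/v) at about 4 × the NQO1 CD. After a PBS wash, cells got 5 µM 7-ethoxyresorufin plus 2 mM salicylamide in medium, 37 °C, 40 min. Resorufin was read at ex 530/em 590 nm, corrected for compound fluorescence. Ratio = (F treated − blank)/(F DMSO control − blank); mean ± SD, n = 3.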

A short description of series [2]: Ratio of induction of NQO1 activity to induction of CYP1 activity in mouse Hepa-1c1c7 cells at 50 nM after 48 hrs.
In series [3] the target is NAD(P)H dehydrogenase [quinone] 1 (Mus musculus) (UniProt Q64669). The experiment in a line: Induction of NQO1 activity in mouse Hepa-1c1c7 cells assessed as induction ratio at 50 nM after 48 hrs by MTT assay relative to control. The class given is cell-based. In short, it runs like this: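 Hepa1c1c7 cells, 10,000 per well, 24 h, were then treated 48 h (DMSO ≤0.5%). Digitonin/EDTA lysates were assayed for menadione-dependent MTT-formazan formation using a G6P/G6PDH NADPH-generating mix with FAD at pH 7.4. The reaction ran 5 min, was stopped with dicoumarol, and read at A590. Degree of induction = (A test − blank)/(A control − blank). Ratios were read off the induction–concentration plot at the EROD test concentration.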
NAD(P)H dehydrogenase [quinone] 1 (Mus musculus), sequence (Q64669 whole entry): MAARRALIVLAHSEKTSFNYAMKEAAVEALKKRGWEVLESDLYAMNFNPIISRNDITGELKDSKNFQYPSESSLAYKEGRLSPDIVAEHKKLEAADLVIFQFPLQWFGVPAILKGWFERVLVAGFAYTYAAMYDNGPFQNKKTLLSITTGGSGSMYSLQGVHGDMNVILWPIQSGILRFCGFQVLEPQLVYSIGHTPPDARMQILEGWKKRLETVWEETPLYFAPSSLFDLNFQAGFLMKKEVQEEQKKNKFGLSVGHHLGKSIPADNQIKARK

As to `O=C1Nc2ccccc2/C1=C1\C(=O)Nc2cc(Cl)ccc21`, the half-inhibitory concentration (IC50) (commonly the concentration needed to halve the response being measured) in series [1] is more than 25 µM. At CYP1A1, the fold induction (as a rule, the signal under treatment as a multiple of the control signal) at 48 h, 0.05 µM stood at 2.09. In addition, the Ratio in series [2] came to 1.38; in series [3] it was 2.88.
